Experiments:
p53 target genes = test: RT-PCR array analysis of p53 target genes in U2OS cells; type: cell-based, human
[1] = system: primary neonatal rat cardiomyocytes; test: TUNEL apoptosis assay in cardiomyocytes; type: cell-based
How it was run: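 Ventricular myocytes came from 1–2-day-old Sprague-Dawley rats: trypsin overnight at 4°C, collagenase 45 min at 37°C, two preplating rounds. Cells were grown in DMEM/F12 with 10% horse serum and 5% FCS, switched after 48 h to DMEM/F12 with 1% ITS and 0.1% BSA. Doxorubicin was given 24 h ± test compound. Cells on coverslips were fixed in 4% PFA/PBS, permeabilised with 0.5% Tween 20 for 10 min, and TUNEL-labelled with FITC-nucleotide. Triplicates on three days.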

U2OS cells = test: BRDU incorporation cell cycle assay; type: cell-based, human
How it was run: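 U2OS cells in DMEM with 10% FBS were seeded at 1×10^5/ml. After 12 h, they got test compound (50 μM) with or without doxorubicin (5 μM); DMSO and untreated cells were controls. BrdU was added for the 24 h treatment. Cells were fixed, probed with anti-BrdU antibody, then peroxidase. Colour was developed with TMB, stopped, and read as OD at 450 nm.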

p53 [2] = test: western blot analysis of doxorubicin-treated U2OS cells; type: cell-based, human
How it was run: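 U2OS cells were grown in DMEM with 10% FBS and antibiotics, then exposed 24 h to doxorubicin ± test compound (50 or 100 μM). Lysates were sonicated and cleared at 14,000 rpm for 30 min at 4°C. 30–50 μg protein was run on SDS-PAGE and moved to nitrocellulose, blocked in 5% milk/PBS, probed with primary then HRP secondary (60 min, RT), and developed by ECL.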

CBP/p300 = type: biochemical; details: histone H3 peptide substrate; data not shown
p53 binding to CBP = p53 binding to CBP (Homo sapiens, UniProt Q92793); test: HA-CBP and Flag-p53 pull-down assay in HEK 293T cells; type: cell-based; details: HA-CBP and Flag-p53 over-expressed in 293T cells, doxorubicin treatment
How it was run: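 HEK 293T cells were co-transfected with HA-CBP and Flag-p53 (Fugene 6), then treated with test compound at several concentrations, with or without doxorubicin. CBP was immunoprecipitated on HA-agarose beads. Co-precipitated p53 was detected by western blot with anti-Flag antibody.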

p53 [3] = test: immunoblot of doxorubicin-treated cardiomyocytes; type: cell-based; details: primary neonatal rat cardiomyocytes
How it was run: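 Neonatal rat ventricular myocytes (1–2-day-old Sprague-Dawley pups) were isolated by trypsin then collagenase digestion and enriched by two preplating rounds. They were cultured in DMEM/F12 with 10% horse serum and 5% FCS, then after 48 h in DMEM/F12 with 1% ITS and 0.1% BSA. Cells were exposed to doxorubicin with or without test compound and immunoblotted for activated p53 and H2AX Ser139 phosphorylation.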

[4] = system: p53-dependent p21 luciferase activity; test: p21 luciferase assay of doxorubicin-induced p53 activation in U2OS cells; type: cell-based, human
[5] = U2OS cells, 50 or 100 μM, 24 hours
[6] = nuclear extracts from U2OS cells

Sequence of p53 binding to CBP (Q92793 whole entry): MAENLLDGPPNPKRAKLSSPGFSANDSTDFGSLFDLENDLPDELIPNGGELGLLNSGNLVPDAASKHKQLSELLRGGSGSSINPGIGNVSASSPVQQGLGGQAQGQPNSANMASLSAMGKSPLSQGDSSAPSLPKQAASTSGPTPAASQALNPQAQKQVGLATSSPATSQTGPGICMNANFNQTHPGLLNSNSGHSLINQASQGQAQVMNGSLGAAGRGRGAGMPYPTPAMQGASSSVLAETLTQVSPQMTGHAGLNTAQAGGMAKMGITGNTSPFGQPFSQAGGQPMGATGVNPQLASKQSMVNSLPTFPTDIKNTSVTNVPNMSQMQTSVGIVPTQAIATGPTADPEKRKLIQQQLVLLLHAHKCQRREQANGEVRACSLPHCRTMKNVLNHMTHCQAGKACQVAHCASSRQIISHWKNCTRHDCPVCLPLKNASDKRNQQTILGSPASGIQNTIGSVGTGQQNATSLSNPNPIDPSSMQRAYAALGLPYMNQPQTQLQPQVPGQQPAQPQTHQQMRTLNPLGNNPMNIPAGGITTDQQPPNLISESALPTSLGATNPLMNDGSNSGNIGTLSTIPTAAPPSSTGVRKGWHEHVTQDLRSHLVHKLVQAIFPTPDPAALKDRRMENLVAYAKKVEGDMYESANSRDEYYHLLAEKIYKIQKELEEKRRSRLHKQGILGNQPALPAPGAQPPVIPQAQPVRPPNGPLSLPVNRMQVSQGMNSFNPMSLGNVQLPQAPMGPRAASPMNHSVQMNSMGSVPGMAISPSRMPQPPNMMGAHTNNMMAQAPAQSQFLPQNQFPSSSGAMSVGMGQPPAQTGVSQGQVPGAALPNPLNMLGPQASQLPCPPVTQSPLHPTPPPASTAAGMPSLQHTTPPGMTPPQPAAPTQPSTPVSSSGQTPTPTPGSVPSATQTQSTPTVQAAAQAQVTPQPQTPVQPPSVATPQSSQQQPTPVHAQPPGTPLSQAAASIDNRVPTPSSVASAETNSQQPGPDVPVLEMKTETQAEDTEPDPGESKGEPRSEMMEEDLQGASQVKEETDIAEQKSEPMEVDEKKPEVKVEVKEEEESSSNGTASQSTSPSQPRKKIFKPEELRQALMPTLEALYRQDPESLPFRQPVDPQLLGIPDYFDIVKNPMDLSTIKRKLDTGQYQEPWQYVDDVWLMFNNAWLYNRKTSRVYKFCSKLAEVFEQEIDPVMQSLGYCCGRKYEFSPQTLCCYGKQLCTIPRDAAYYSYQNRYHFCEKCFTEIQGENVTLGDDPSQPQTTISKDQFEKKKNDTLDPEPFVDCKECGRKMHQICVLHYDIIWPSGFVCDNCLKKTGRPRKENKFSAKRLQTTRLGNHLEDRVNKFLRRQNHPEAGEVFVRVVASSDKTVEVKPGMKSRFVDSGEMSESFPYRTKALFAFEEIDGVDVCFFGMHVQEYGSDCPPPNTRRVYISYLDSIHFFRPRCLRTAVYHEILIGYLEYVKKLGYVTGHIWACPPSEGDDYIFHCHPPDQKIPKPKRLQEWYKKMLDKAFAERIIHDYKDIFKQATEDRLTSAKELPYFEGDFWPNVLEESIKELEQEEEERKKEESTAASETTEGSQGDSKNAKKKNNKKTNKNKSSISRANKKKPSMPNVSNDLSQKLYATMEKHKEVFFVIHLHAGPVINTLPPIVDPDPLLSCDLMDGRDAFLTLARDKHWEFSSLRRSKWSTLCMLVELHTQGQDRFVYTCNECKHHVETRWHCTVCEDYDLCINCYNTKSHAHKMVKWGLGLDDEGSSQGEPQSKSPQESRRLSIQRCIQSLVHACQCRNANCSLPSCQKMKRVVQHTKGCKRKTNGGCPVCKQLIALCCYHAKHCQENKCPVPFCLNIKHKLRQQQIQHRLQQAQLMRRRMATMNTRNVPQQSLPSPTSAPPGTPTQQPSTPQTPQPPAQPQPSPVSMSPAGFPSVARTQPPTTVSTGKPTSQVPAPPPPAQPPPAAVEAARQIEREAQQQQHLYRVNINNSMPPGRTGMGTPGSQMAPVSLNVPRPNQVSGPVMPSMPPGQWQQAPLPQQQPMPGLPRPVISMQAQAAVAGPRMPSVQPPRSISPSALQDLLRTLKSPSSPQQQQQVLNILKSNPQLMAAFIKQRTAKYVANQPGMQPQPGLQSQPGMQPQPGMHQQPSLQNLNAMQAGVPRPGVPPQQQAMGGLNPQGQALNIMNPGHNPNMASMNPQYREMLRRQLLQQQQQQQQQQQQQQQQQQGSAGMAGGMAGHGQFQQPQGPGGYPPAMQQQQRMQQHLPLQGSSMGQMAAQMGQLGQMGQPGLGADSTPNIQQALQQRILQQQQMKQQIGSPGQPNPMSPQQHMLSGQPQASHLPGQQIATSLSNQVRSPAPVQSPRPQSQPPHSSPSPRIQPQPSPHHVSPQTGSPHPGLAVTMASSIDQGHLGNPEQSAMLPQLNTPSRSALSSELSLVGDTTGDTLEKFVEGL

| SMILES | doxorubicin-induced expression of p53 target genes (CCNE2, CCNG2, CDC2, CDC25A, CDKN1A, CDKN2A, GADD45A, E2F1, E2F3, PCNA, SESN1, SESN2) (p53 target genes) | toxicity of its own [1] | inhibition of doxorubicin-induced apoptosis ([1]; doxorubicin 24 hours) | prevention of doxorubicin-induced cell cycle arrest (BRDU incorporation) (U2OS cells; 50 μM compound, doxorubicin 5 μM, U2OS cells, 24 hours) | toxicity to the cells (U2OS cells; U2OS cells, 50 μM) | expression of p53 target genes p21, PUMA and 14-3-3s induced by doxorubicin (p53 [2]; [5]) | levels of p53 protein, p53S15p and p53K382ac induced by doxorubicin (p53 [2]; [5]) | level or functional phosphorylation state of ATM and CHK1 (p53 [2]; U2OS cells, doxorubicin) | H3 acetylation at Lys9 (p53 [2]; [6]) | histone H3 phosphorylation at Ser10 (p53 [2]; [6]) | direct inhibition of lysine acetyltransferase activity (CBP/p300) | inhibition of p53 binding to CBP (p53 binding to CBP) | doxorubicin induced p53 activation (p53 [3]) | H2AX phosphorylation at Ser139 (p53 [3]; doxorubicin) | IC50 ([4]; Homo sapiens, U2OS, read-out: IC50 inhibition of p53-induced p21 activation) [µM] | suppression of p21 expression ([4]; U2OS cells, doxorubicin, 50 μM) | decrease of BRDU incorporation (U2OS cells; doxorubicin treatment of U2OS cells) [%] |
| --- | --- | --- | --- | --- | --- | --- | --- | --- | --- | --- | --- | --- | --- | --- | --- | --- | --- |
| Cc1cc(N=Nc2cc(S(=O)(=O)O)c(C)cc2C)c(N)cc1O [Ischemin / MS120, 5-(2-amino-4-hydroxy-5-methyl-phenylazo)-2,4-dimethyl-benzenesulfonic acid] | differentially reduce | no toxicity of its own | effectively inhibit | almost completely prevented | not toxic | significantly decreased | marked reduction | did not affect | decrease | increase | ruled out | inhibiting in a dose-dependent manner | able to inhibit | did not alter | 5 | nearly completely suppresses |  |
| COc1cccc2c1C(=O)c1c(O)c3c(c(O)c1C2=O)C[C@@](O)(C(=O)CO)C[C@@H]3O[C@H]1C[C@H](N)[C@H](O)[C@H](C)O1 [doxorubicin, reference compound] |  |  |  |  |  |  |  |  |  |  |  |  |  |  |  |  | 45 |

From PMC3103858 (Chemistry & biology, 2011)
